Measured values taken from ChEMBL document CHEMBL4411287, “Discovery and optimization of a series of 3-substituted indazole derivatives as multi-target kinase inhibitors for the treatment of lung squamous cell carcinoma” (Eur J Med Chem, 2019).
Activity calls are given as the source filed them. The calls are words filed in the database; no cut-off is given here.

Assays:
NCI-H2286 [1] = test: Antiproliferative activity against human NCI-H2286 cells after 72 hrs by CCK8 assay; conditions: NCI-H2286, 72 h
[2] = Cmax in ICR(CD-1) mouse at 10 mg/kg, po administered via gavage by triple quadrupole mass spectrometric analysis; format: ADME, organism-based; parameters: dose 10 mg/kg, route oral; conditions: in vivo
In short: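 Oral gavage at 1 mg/mL in 1% Tween80/water to male ICR mice (18-22 g, n=3). Plasma sampled at 0.25, 0.5, 1, 2, 4, 8 and 24 h, protein precipitated with methanol:acetonitrile (1:1) containing internal standard, and quantified by UPLC-triple quadrupole MS. AUC and MRT were taken from per-animal time-concentration curves. Cmax is the maximum plasma level and Tmax the time to reach it.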

[3] = target: Vascular endothelial growth factor receptor 1 (Homo sapiens) (UniProt P17948); test: Inhibition of VEGFR1 (unknown origin) at 1000 nM relative to control
In short: (§1)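 ELISA with purified recombinant kinase on plates precoated with poly(Glu,Tyr) 4:1 at 20 µg/mL. ATP 10 µM in HEPES pH 7.4 buffer with MgCl2, MnCl2, Na3VO4 and DTT. Run 60 min at 37 °C. Detected with anti-phosphotyrosine PY99, HRP secondary antibody and o-phenylenediamine, read at 490 nm. Inhibition % = [1 − A490/A490 control]×100. 1% DMSO as negative control.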

[4] = target: Tyrosine-protein kinase BTK (Homo sapiens) (UniProt Q06187); test: Inhibition of BTK (unknown origin) at 100 nM relative to control
[5] = target: Mitogen-activated protein kinase 3 (Homo sapiens) (UniProt P27361); test: Inhibition of ERK1 (unknown origin) at 100 nM relative to control
[6] = target: Tyrosine-protein kinase JAK2 (Homo sapiens) (UniProt O60674); test: Inhibition of JAK2 (unknown origin) at 100 nM relative to control
In short: (§2)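 Purified recombinant kinase domains run in ELISA on precoated poly(Glu,Tyr) 4:1 (20 µg/mL) with 10 µM ATP in 50 mM HEPES pH 7.4, 50 mM MgCl2, 0.5 mM MnCl2, 0.2 mM Na3VO4, 1 mM DTT; 1% DMSO control; 60 min at 37 °C. Phosphotyrosine read by PY99 antibody, HRP anti-mouse IgG, OPD/H2O2 at 490 nm; inhibition = [1−A490/A490control]×100%; two separate experiments.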

[7] = target: Vascular endothelial growth factor receptor 1 (Homo sapiens) (UniProt P17948); test: Inhibition of VEGFR1 (unknown origin) at 100 nM relative to control; in short: as §1
[8] = target: Tyrosine-protein kinase ABL1 (Homo sapiens) (UniProt P00519); test: Inhibition of ABL (unknown origin) at 10 nM relative to control
[9] = target: Macrophage colony-stimulating factor 1 receptor (Homo sapiens) (UniProt P07333); test: Inhibition of CSF-1R (unknown origin) at 10 nM relative to control
[10] = target: Ephrin type-A receptor 2 (Homo sapiens) (UniProt P29317); test: Inhibition of EPH-A2 (unknown origin) at 10 nM relative to control; in short: as §2
[11] = system: T1, Discoidin domain-containing receptor 2 (Homo sapiens), Q16832 [I638F]; test: Inhibition of DDR2 I638F mutant in human NCI-H2286 cells assessed as decrease in ERK phosphorylation at […] after 2 hrs by Western blot analysis; format: cell-based
T1 sequence (whole entry): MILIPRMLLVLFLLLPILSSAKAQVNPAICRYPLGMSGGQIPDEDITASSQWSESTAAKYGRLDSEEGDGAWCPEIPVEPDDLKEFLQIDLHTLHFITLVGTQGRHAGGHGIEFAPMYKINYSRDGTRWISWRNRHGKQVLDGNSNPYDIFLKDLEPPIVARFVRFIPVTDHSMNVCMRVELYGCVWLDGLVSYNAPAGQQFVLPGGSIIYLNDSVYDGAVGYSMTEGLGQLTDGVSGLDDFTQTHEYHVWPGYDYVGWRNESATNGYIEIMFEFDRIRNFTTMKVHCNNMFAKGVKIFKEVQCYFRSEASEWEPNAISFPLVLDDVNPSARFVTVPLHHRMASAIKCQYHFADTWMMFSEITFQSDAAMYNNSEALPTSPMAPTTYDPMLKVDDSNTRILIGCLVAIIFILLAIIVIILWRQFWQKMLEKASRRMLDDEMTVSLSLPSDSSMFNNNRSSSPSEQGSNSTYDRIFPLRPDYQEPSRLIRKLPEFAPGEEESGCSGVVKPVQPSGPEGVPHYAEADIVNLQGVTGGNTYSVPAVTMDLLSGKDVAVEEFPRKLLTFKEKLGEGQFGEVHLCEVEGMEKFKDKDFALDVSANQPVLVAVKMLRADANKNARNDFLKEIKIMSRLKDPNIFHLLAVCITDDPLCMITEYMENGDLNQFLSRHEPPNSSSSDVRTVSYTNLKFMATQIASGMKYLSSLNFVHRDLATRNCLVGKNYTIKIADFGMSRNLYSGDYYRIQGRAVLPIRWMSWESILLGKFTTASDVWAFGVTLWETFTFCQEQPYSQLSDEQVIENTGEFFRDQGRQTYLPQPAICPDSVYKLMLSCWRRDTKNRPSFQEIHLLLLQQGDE
In short: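 NCI-H2286 cells exposed to compound for 2 h at 37 °C and lysed in SDS sample buffer. Lysates run on 10% SDS-PAGE and blotted to nitrocellulose. Membranes probed for phospho- and total DDR2, ERK and Akt, with GAPDH as loading control, and detected by HRP secondary antibody and enhanced chemiluminescence.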

NCI-H716 = test: Antiproliferative activity against FGFR2 amplified human NCI-H716 cells after 72 hrs by CCK8 assay; format: functional, cell-based; conditions: NCI-H716, 72 h
In short: (§3)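 Cells seeded at low density in growth medium and compounds added the next day. Incubated 72 h, then proliferation read by sulforhodamine B, MTT or CCK-8. IC50 obtained by four-parameter concentration-response curve fitting.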

NCI-H2286 [12] = test: Antiproliferative activity against human NCI-H2286 cells harboring DDR2 mutation after 72 hrs by CCK8 assay; format: functional, cell-based; conditions: NCI-H2286, 72 h; in short: as §3
NCI-H1581 [13] = test: Antitumor activity against human NCI-H1581 cells xenografted in nude mouse assessed as tumor growth inhibition at 10 mg/kg, po qd for 7 to 10 days relative to control; format: functional; conditions: read-out: TGI
In short: (§4)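 Female nude mice, 4-6 weeks old. NCI-H1581 cells (5×10^6 in 200 µL) injected s.c., grown to 700-800 mm³, then 1-mm³ fragments implanted s.c. by trocar. At 100-150 mm³ animals were randomized (vehicle n=12, treated n=6) and dosed orally once daily for 7 days. Tumours measured twice weekly, volume = length×width²/2. TGI calculated from change in tumour volume versus vehicle on the final day, with Student's t-test.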

NCI-H1581 [14] = test: Antitumor activity against human NCI-H1581 cells xenografted in po dosed nude mouse assessed as tumor growth inhibition administered as qd for 7 to 10 days; format: functional, organism-based; in short: as §4

Chain of Vascular endothelial growth factor receptor 1 (Homo sapiens) (P17948 whole entry): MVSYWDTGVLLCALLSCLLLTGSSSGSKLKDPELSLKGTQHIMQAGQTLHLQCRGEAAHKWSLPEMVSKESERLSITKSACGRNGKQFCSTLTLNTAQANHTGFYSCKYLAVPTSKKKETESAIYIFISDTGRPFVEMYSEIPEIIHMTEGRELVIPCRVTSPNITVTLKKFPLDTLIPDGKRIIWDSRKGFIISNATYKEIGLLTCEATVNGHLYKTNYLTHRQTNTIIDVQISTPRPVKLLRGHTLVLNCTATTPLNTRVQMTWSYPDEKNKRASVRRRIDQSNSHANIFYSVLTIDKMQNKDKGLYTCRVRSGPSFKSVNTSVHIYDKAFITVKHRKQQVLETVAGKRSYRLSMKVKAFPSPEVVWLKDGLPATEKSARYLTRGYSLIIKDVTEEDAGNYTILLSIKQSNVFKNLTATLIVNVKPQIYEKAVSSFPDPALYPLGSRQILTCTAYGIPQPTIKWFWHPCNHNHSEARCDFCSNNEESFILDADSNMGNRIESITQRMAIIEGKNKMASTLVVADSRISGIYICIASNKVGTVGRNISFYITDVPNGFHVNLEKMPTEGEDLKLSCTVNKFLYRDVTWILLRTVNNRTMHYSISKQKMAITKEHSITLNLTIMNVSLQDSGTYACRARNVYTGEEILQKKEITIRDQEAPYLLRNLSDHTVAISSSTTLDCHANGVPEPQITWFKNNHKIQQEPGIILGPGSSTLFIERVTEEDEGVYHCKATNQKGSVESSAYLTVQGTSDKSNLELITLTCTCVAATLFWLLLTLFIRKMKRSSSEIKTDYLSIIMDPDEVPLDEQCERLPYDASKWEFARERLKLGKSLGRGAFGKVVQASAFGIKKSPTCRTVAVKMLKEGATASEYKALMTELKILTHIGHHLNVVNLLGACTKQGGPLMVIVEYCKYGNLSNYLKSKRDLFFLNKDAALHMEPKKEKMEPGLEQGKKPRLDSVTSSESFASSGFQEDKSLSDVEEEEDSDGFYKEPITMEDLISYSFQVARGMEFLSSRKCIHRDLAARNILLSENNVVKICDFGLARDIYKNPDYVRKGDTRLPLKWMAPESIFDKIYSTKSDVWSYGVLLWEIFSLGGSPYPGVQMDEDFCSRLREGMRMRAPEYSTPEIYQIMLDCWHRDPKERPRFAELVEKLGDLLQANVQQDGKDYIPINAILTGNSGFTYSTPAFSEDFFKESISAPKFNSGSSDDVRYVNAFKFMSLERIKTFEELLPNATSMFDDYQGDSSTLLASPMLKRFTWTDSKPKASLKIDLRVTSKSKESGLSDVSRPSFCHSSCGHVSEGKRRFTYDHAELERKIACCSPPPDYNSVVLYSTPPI
Chain of Tyrosine-protein kinase BTK (Homo sapiens) (Q06187 whole entry): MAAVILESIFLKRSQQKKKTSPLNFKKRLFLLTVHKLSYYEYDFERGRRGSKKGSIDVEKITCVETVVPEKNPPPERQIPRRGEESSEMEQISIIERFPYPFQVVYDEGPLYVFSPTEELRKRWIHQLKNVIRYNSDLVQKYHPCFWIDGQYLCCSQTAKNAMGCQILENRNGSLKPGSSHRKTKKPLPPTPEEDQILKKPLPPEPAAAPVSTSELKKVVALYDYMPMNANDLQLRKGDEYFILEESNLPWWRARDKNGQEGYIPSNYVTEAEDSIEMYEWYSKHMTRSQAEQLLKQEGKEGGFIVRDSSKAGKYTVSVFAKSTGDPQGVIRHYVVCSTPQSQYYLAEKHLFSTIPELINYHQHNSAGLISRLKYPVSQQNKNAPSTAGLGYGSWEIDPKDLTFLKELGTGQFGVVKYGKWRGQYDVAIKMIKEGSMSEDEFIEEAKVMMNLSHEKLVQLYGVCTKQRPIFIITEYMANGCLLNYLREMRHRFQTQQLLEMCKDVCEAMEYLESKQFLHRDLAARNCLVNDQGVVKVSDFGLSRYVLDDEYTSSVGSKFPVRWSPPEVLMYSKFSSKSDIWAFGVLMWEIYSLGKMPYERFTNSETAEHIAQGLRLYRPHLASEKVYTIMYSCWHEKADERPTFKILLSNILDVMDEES
Chain of Tyrosine-protein kinase ABL1 (Homo sapiens) (P00519 whole entry): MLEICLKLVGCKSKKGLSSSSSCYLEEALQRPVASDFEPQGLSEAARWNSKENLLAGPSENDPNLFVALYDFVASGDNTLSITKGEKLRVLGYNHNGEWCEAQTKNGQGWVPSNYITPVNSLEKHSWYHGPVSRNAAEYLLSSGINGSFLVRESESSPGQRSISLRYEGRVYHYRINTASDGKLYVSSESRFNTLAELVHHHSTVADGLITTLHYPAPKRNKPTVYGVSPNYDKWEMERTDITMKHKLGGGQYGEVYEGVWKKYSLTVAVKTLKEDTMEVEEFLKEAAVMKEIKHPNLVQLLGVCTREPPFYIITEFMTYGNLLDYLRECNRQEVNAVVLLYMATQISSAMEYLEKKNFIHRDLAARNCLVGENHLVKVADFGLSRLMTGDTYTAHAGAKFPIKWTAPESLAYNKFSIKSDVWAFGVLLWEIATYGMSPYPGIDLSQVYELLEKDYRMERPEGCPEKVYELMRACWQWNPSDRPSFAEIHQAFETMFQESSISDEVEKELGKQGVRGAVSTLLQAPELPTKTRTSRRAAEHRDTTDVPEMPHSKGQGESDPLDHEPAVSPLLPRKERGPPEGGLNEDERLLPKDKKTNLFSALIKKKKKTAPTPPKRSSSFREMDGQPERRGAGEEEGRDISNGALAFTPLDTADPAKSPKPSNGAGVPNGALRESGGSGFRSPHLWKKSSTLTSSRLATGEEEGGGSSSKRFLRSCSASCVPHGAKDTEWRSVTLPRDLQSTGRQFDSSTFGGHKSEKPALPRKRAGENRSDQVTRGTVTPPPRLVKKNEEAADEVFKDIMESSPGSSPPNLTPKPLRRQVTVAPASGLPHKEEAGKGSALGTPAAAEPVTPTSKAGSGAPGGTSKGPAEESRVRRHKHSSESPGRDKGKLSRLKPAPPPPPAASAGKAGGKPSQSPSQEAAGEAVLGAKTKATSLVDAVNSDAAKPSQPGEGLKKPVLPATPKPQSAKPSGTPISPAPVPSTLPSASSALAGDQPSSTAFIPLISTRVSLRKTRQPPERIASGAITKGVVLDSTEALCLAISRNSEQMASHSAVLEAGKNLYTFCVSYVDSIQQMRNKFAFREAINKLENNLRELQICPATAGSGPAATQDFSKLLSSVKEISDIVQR
Chain of Mitogen-activated protein kinase 3 (Homo sapiens) (P27361 whole entry): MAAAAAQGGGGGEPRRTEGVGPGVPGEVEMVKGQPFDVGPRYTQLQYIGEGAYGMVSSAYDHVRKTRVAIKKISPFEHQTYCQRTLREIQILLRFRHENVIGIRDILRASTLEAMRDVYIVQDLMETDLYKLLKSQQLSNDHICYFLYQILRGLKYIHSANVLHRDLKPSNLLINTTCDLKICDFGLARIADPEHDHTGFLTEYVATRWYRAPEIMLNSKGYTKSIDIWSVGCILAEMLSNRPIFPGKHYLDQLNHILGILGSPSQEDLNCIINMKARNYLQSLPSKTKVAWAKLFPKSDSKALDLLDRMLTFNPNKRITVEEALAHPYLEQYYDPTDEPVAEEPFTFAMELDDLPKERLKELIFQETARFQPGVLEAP
Chain of Ephrin type-A receptor 2 (Homo sapiens) (P29317 whole entry, the tested form may be a part): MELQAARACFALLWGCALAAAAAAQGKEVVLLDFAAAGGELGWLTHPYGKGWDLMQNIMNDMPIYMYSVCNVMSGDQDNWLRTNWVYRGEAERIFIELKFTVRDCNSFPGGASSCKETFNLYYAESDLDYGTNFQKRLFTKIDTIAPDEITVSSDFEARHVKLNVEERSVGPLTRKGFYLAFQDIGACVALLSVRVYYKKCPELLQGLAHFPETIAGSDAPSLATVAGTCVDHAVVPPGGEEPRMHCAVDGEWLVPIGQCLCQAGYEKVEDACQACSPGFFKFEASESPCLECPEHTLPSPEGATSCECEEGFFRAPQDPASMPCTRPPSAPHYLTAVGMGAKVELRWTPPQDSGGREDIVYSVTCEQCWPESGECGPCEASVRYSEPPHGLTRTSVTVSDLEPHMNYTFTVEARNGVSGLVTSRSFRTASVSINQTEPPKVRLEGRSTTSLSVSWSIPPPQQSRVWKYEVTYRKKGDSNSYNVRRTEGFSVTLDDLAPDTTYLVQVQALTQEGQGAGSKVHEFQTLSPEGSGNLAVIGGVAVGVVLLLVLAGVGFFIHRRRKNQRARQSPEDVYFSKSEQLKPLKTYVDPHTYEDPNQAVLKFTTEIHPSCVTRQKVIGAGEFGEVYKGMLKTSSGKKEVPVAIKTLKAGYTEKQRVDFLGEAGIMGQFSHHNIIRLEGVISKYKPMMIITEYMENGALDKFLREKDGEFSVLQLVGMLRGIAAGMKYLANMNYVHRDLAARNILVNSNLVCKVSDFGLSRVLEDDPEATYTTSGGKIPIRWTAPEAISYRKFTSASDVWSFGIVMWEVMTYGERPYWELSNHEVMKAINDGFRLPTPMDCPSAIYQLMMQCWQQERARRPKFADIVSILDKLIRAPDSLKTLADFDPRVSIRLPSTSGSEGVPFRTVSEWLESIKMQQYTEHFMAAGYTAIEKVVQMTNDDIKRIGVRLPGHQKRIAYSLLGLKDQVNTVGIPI

## Cc1ccc(C(=O)Nc2cccc(C(F)(F)F)c2)cc1-c1ccc2c(-c3cnn(C4CC4)c3)n[nH]c2c1
NCI-H2286 [1]
  IC50: 93 nM
[2]
  Cmax: 1120 ng/mL
[3]
  inhibition: 86.6%
[4]
  inhibition: 47.1%
[5]
  inhibition: 0.6%
[6]
  inhibition: 2.5%
[7]
  inhibition: 46.8%
[8]
  inhibition: 22%
[9]
  inhibition: 65.3%
[10]
  inhibition: 86.6%
[11]
  inhibition: Active
NCI-H716
  IC50: 31.8 nM
NCI-H2286 [12]
  IC50: 93 nM
NCI-H1581 [13]
  inhibition in vivo at 10 mg/kg: 59.7%
NCI-H1581 [14]
  TGI: Dose-dependent effect
